Laboratory results as given in ChEMBL document CHEMBL2375256, “Functionalized indoleamines as potent, drug-like inhibitors of isoprenylcysteine carboxyl methyltransferase (Icmt)” (Eur J Med Chem, 2013).
≈ marks a conversion by molar mass, not a printed value.

Assays:
PC-3 = test: Antiproliferative activity against human PC3 cells after 72 hrs […]; assay type: functional, cell-based; settings: PC-3, 72 h
MDA-MB-231 = test: Antiproliferative activity against human MDA-MB-231 cells after 72 hrs […]; assay type: functional, cell-based; settings: MDA-MB-231, 72 h
[1] = target: Protein-S-isoprenylcysteine O-methyltransferase (Homo sapiens, UniProt O60725); test: Inhibition of recombinant Icmt (unknown origin) expressed in Sf9 cells assessed as transfer of methyl group from [3H]-S-adenosylmethionine to [3H]-biotin-S-farnesyl-L-cysteine after 30 mins
Chain of Protein-S-isoprenylcysteine O-methyltransferase (O60725 whole entry): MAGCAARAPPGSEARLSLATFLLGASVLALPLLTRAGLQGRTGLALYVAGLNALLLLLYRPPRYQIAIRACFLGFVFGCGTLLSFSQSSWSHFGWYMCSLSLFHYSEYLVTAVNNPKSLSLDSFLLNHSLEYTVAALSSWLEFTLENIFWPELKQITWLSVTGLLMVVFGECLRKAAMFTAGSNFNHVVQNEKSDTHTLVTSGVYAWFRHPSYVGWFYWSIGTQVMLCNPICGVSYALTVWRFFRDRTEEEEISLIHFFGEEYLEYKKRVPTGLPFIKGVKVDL
Outline: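 Icmt membrane protein was diluted to 0.03 mg/mL in 70 mM HEPES, 100 mM NaCl, 5 mM MgCl2, 3 mM DTT, pH 7.5, and preincubated with inhibitor. The reaction was started with a mix of BFC, SAM and [3H]SAM and run 30 min at 37 °C. It was quenched with excess SAM, captured on streptavidin SPA beads overnight at ambient temperature, and counted. IC50 was taken from % activity versus log concentration, with two independent determinations.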

[2] = Half life in rat liver microsomes at 3 uM; assay type: ADME, Microsome
Outline: (§1)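 Compound at 3 µM was incubated with pooled male rat liver microsomes (0.3 mg protein/mL) in 0.1 M phosphate buffer pH 7.4 with 1 mM EDTA. The reaction was started with NADPH (1 mM final) at 37 °C and sampled at 0, 5, 15, 30 and 45 min.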

[3] = Intrinsic clearance in rat liver microsomes at 3 uM; assay type: ADME, Microsome; settings: read-out: CLH; outline: as §1
[4] = Aqueous solubility of the compound at pH 7.4 after 24 hrs agitation; assay type: physicochemical
IMR-90 = test: Antiproliferative activity against human IMR90 cells after 72 hrs […]; assay type: cell-based; settings: IMR-90, 72 h
HepG2 = test: Antiproliferative activity against human HepG2 cells after 72 hrs […]; assay type: functional, cell-based; settings: HepG2, 72 h
MIA PaCa-2 = test: Antiproliferative activity against human MIAPaCa2 cells after 72 hrs by MTT assay; assay type: functional, cell-based; settings: MIA PaCa-2, 72 h

SMILES | IC50 (PC-3) [µM] | IC50 (MDA-MB-231) [µM] | further results
CCCCCCCCn1cc(CN(CC)CC)c2cc(-c3cnc(C#N)nc3)ccc21 | 5.74 | 3.85 | –
CCCCCCCCn1cc(CN(CC)CC)c2ccc(F)cc21 | – | 9.14 | IC50 [1]: 2.22 µM
CCCCCCCCn1cc(CN(CC)CC)c2cc(-c3ccc(C#N)cc3)ccc21 | 6.11 | 10.8 | –
CCCCCCCCn1cc(CN(CC)CC)c2cc(-c3cccc(O)c3)ccc21 | 14.9 | 18.1 | –
CCCCCCCCn1cc(CN(CC)CC)c2cc(-c3ccncc3F)ccc21 | 5.88 | 5.14 | IC50 [1]: 0.96 µM
CCCCCCCCn1cc(CN(CC)CC)c2cc(-c3ccc(S(C)(=O)=O)cc3)ccc21 | 4.74 | 5.56 | –
CCCCCCCCn1cc(CN(CC)CC)c2cc(-c3cccc(C)c3)ccc21 | 6.31 | 5.14 | half-life at 3 µM [2]: 26.9 min; microsomal CLint at 3 µM [3]: 85.8 µL/min/mg; solubility at 24 h [4]: 1.1 µM (≈ 0.445 µg/mL); IC50 (IMR-90): 5.26 µM; IC50 (HepG2): 4.9 µM
CCCCCCCCn1cc(CN(CC)CC)c2cc(-c3ccc(N(C)C)nc3)ccc21 | 1.92 | 2.52 | IC50 [1]: 1.63 µM
CCCCCCCCn1cc(CC(N)=O)c2cc(-c3cccc(C)c3)ccc21 | 21.3 | 22.1 | half-life at 3 µM [2]: 44.8 min; microsomal CLint at 3 µM [3]: 53.6 µL/min/mg; IC50 (HepG2): 19.3 µM
CCCCCCCCn1cc(CN(CC)CC)c2c(F)cccc21 | – | 7.5 | –
CCCCCCCCn1cc(CN(CC)CC)c2cc(-c3ccc(S(=O)(=O)NC)cc3)ccc21 | – | 10.2 | –
CCCCCCCCn1cc(CN(CC)CC)c2cc(-c3cncnc3)ccc21 | 8.47 | 11.1 | IC50 (IMR-90): 9.84 µM
CCCCCCCCn1cc(CN(CC)CC)c2cccc(F)c21 | – | 8.87 | –
CCCCCCCCn1cc(CN(CC)CC)c2cc(F)ccc21 | – | 7.36 | IC50 [1]: 4.42 µM
CCCCCCCCn1cc(CN(CC)CC)c2cc(-c3cnc(N)nc3)ccc21 | 2.55 | 2.48 | half-life at 3 µM [2]: 11.3 min; microsomal CLint at 3 µM [3]: 204 µL/min/mg; IC50 (IMR-90): 2.65 µM; IC50 (MIA PaCa-2): 1.6 µM; IC50 (HepG2): 1.65 µM
CCCCCCCCn1cc(CN(CC)CC)c2cc(-c3cccnc3)ccc21 | 5.84 | 5.5 | IC50 (IMR-90): 5.52 µM
